High-throughput results: PubChem BioAssay, Johns Hopkins Ion Channel Center
An excerpt weighted towards active compounds, which were near 4.1% of everything screened.
MrgX1 allo act: positive allosteric modulators of MrgX1, primary screen, HEK293 cells, Fluo-4 calcium flux. Mas-related G-protein coupled receptor member X1 (Homo sapiens), Q96LB2. 0.63% of 310,000 active. B-score at 10 µM. AID 588675, 2011. FDSS; stronger effect = higher value;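 active means plate-corrected calcium response at least 3 library SD above typical, normal starting fluorescence, not activating the receptor alone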;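 further: compound read alongside a low EC10 to EC30 dose of BAM8-22 agonist; peak minus trough fluorescence over baseline measured at the second addition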
RGS4 inh: RGS4 inhibitors, primary screen, cell-based, HEK293 M3R inducible RGS4, calcium flux. B-score at 10 µM. 0.45% of 310,000 active. Regulator of G-protein signaling 4 (Homo sapiens), P49798. AID 463165, 2010. Fluo-4 calcium flux; stronger effect = higher value; triggered by carbachol at its EC20;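 active means B-score, a plate-corrected calcium signal, over three deviations above library mean, with baseline fluorescence within five deviations of library mean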;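 further: RGS4 expression induced by doxycycline in cells with stable M3 receptor; B-score is computed from the integrated fluorescence ratio over baseline after carbachol; higher B-score means a larger calcium signal and so more RGS4 inhibition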
Target sequence (P49798 whole entry, looked up): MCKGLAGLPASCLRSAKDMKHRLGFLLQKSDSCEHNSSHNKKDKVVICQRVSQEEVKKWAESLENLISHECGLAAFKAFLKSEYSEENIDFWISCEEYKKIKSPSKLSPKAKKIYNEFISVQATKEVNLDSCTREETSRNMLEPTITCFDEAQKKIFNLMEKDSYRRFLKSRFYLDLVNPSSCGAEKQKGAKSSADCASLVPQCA
Kir21 inh: inhibitors of mouse Kir2.1 inward-rectifier potassium channel. Inward rectifier potassium channel 2 (Mus musculus), P35561. HEK293-Kir2.1, FluxOR thallium flux fluorescence; stronger effect = lower value. B-score at 10 µM. 0.85% of 310,000 active. AID 1672, 2009;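 active means fluorescence ratio B-score at or below minus 3 SD of library scores, with starting-brightness B-score within 2 SD, cut at about -4.2 in these data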;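 further: channel flux triggered by added potassium and thallium sulfate stimulus; B-score of peak minus minimum fluorescence over baseline after thallium stimulus; more negative B-score means stronger Kir2.1 block with less thallium influx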
Target sequence (P35561 whole entry, looked up): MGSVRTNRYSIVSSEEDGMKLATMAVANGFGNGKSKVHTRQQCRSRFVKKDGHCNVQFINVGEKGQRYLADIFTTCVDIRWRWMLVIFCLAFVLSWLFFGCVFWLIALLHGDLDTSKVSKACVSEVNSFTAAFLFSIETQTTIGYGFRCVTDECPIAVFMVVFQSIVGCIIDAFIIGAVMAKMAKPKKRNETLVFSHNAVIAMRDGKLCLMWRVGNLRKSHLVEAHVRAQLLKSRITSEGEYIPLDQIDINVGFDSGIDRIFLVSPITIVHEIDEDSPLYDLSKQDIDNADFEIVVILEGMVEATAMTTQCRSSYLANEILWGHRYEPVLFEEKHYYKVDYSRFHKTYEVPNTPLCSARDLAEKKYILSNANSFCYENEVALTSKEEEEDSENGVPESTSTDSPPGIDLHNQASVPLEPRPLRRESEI
MrgX1 antag: antagonists of human MrgX1 receptor, primary screen, HEK293 cells, Fluo-4 calcium flux; B-score at 10 µM; BAM8-22 antagonism; stronger effect = lower value; AID 588676, 2011; 1.3% of 310,000 active; Mas-related G-protein coupled receptor member X1 (Homo sapiens), Q96LB2;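 active means calcium-response B-score plate-corrected more than 3 library SD below zero, starting fluorescence within 5 deviations, no agonist response on first addition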;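 further: peak minus trough fluorescence over baseline after final BAM8-22 challenge near maximal dose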
RGS4 pot: RGS4 potentiators or activators, primary screen, cell-based, HEK293 M3R inducible RGS4, calcium flux; AID 463111, 2010; 0.92% of 310,000 active; carbachol calcium flux Fluo4; stronger effect = lower value; B-score at 10 µM;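 active means B-score of the integrated calcium signal more than 4 SD below the library mean, with starting fluorescence not abnormally high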;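 further: negative B-score means reduced calcium response which marks RGS4 activation or potentiation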
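Reagent: ECmax carbachol challenge; Test system: M3R-expressing HEK293 line, RGS4 induced by doxycycline; Schedule: overnight RGS4 induction, 30 min dye load 37 °C, 20 min compound RT; Detection: calcium dye Fluo4 fluorescence; Read-out: Agonist-evoked peak-minus-minimum fluorescence over baseline, integrated ratio, B score.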
MrgX1 ag: agonists of human MrgX1 receptor, primary screen, HEK293 cells, Fluo-4 calcium flux; Mas-related G-protein coupled receptor member X1 (Homo sapiens), Q96LB2; Fluo-4 calcium fluorescence, agonist mode; stronger effect = higher value; B-score at 10 µM; 0.44% of 310,000 active;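 active means calcium response B-score plate-corrected fluorescence ratio at least 3 library SD, with starting fluorescence B-score inside 5 SD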
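Material: MrgX1-expressing HEK293 cells / Dosing: compound as first of three additions / Incubation: overnight seeding, then 1 h dark dye loading / Signal: Fluo-4 NW calcium fluorescence / Evaluation: B-scored fluorescence response ratio / Benchmarks: positive and negative control wells on each plate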
MrgX1 antag conf: MrgX1 receptor antagonists, duplicate retest, confirmation, HEK293 cells, Fluo-4 calcium flux; shares compounds with MrgX1 antag; remaining BAM8-22 calcium response % of control (stronger effect = lower value), % at 10 µM; 19% of 2,300 active; BAM8-22 calcium flux; stronger effect = lower value;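 active means remaining agonist calcium response no higher than 100% minus 3 SD of agonist-only control wells, with starting fluorescence near control levels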;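 further: agonist BAM8-22 given at a near maximal EC90 to ECmax level; peak minus minimum fluorescence divided by baseline after agonist addition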
HEK293 Ca flux: nonspecific calcium signal in parental HEK293, confirmation, counter-screen for MrgX1 antagonist project, parental HEK293 cells, Fluo-4 calcium flux. shares compounds with MrgX1 antag. Fluo-4 calcium fluorescence, FDSS. fluorescence ratio F(max-min)/F0 at 10 µM. 2% of 4,000 active;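 active means duplicate-averaged calcium fluorescence ratio at least three times the standard deviation of buffer wells, a nonspecific response in parental cells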
HEK293 Ca counter: calcium response in parental HEK293 cells, primary screen, counter-screen for MrgX1 allosteric activator project, cell-based, Fluo-4 calcium flux, duplicate | Fluo-4 fluorescence ratio; stronger effect = higher value | 0.4% of 4,000 active | fluorescence ratio F(max-min)/F0 at 10 µM | shares compounds with MrgX1 antag;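 active means calcium fluorescence ratio, averaged over duplicates, at least 3 SD of the buffer-well ratio, meaning a nonspecific response in receptor-free cells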;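 further: untransfected parental HEK293 lacking MrgX1 used as counterscreen for MrgX1 allosteric activators; fluorescence change taken during the second addition on a kinetic imager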
HEK293 Ca cntr2: calcium response in parental HEK293 cells, primary screen, counter-screen for MrgX1 agonist project, cell-based, Fluo-4 calcium flux, duplicate, agonist mode; fluorescence ratio F(max-min)/F0 at 10 µM; 8.7% of 4,000 active; shares compounds with MrgX1 antag; Fluo-4 calcium fluorescence (FDSS); stronger effect = higher value; AID 624115, 2012;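 active means calcium fluorescence ratio at least three times the spread of buffer wells, meaning a non-specific response in parental cells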
* hit, by the source's call; i = inactive; . = no result given.

SMILES | MrgX1 allo act | RGS4 inh | Kir21 inh | MrgX1 antag | RGS4 pot | MrgX1 ag | MrgX1 antag conf | HEK293 Ca flux | HEK293 Ca counter | HEK293 Ca cntr2
Cc1ccc(C)c(OC2=NS(=O)(=O)c3ccccc32)c1 | i | i | -0.69 | -4.8* | i | i | i | i | i | i
CCOc1ccc(CN(C(=O)c2cc3ccccc3oc2=O)C2CC2)cc1 | i | i | 0.18 | i | i | i | . | . | . | .
CN1CCN(C2=Nc3c(Cl)cc(Cl)c4cccc2c34)CC1 | i | i | -1.1 | -5.8* | i | i | i | i | i | 49*
Cc1nc(-c2ccc(S(=O)(=O)N3CCN(C4c5ccccc5-c5ccccc54)CC3)s2)cs1 | i | i | 0.35 | -5.3* | i | i | i | i | i | i
CC[C@H](C)[C@@H](C(=O)NCCCCCCCCCCC(=O)N1CCN(C(=O)OC(C)(C)C)CC1)n1cc(CCCCCNC(=O)OC(C)(C)C)nn1 | i | . | . | -13* | . | i | 44%* | i | i | i
O=C(CSc1nc2ccccc2n1S(=O)(=O)c1cccc([N+](=O)[O-])c1)NCCc1ccccc1 | i | i | 0.62 | i | i | i | . | . | . | .
CC(=O)Nc1ccc(NS(=O)(=O)c2ccccc2)cc1 | i | i | -0.01 | i | i | i | . | . | . | .
COc1ccc(S(=O)(=O)NCCSc2ccccc2)cc1OC | i | i | 0.17 | i | i | i | . | . | . | .
CCCC[n+]1c(-c2ccc(Cl)cc2Cl)csc1Nc1ccccc1 | i | i | 2.2 | i | i | i | . | . | . | .
O=C(CSc1nnc(C2COc3ccccc3O2)o1)N1CCCc2ccccc21 (centres undefined) | i | i | -0.75 | -4.5* | i | i | i | i | i | i
CCOc1ccc(C(=O)NCc2ccccc2)cc1Br | i | i | -1.2 | -5.4* | i | i | 85%* | i | i | i
Cc1cccc(C(=O)OC(C)C(=O)NC(=O)NC2CCCCC2)c1O (centres undefined) | i | i | 1.6 | i | i | i | . | . | . | .
O=C(Nc1cccc(C(F)(F)F)c1)n1cc(-c2ccccn2)c(N2CCOCC2)n1 | i | i | 1.5 | i | i | i | . | . | . | .
Nc1cc(S(=O)(=O)Nc2ccc(Cl)cc2)ccc1N1CCOCC1 | i | i | -0.48 | i | i | i | . | . | . | .
Cc1nn(C)c(C)c1NS(=O)(=O)c1cccc(Br)c1 | i | i | -1.7 | -4.7* | i | i | i | i | i | i
Cc1cc(C)cc(N(CC(=O)N2CCc3ccccc32)S(=O)(=O)c2c(C)noc2C)c1 | i | i | -0.12 | -7.3* | i | i | i | i | i | i
COC(=O)[C@@H](NC(=O)c1ccc2c(c1)S(=O)(=O)c1ccccc1C2=O)C(C)C | i | i | 0.24 | -4.7* | i | i | i | i | i | i
Cc1nn(CCS(=O)(=O)c2ccc(Cl)cc2)c(C)c1Br | i | i | -3 | i | i | i | . | . | . | .
O=[N+]([O-])c1cc([N+](=O)[O-])c(Oc2ccc(F)cc2)cc1NN1CCCCC1 | i | i | 0.29 | i | i | i | . | . | . | .
COc1ccc(/C=C2\SC(=S)N(CCC(=O)Nc3ccc(C(=O)O)cc3)C2=O)cc1 | i | i | -0.37 | i | i | i | . | . | . | .
Nc1nc(NC(=O)C(Cl)(Cl)Cl)nn1-c1ccccc1 | i | i | -0.29 | i | i | i | . | . | . | .
CC1CC(=O)c2cnc(NCc3ccco3)nc2C1 (centres undefined) | i | i | 0.65 | -7.2* | i | i | i | i | i | i
CCOc1ccc(-c2nnn(CC(=O)c3cc(OC)ccc3OC)n2)cc1 | i | i | 0.09 | -4.7* | i | i | 81%* | i | i | i
Cc1ccc(N=Nc2c(N)n[nH]c2N)cc1 | i | i | -0.2 | i | i | i | . | . | . | .
CC(C)=CC(=O)N1CCC(N2CCC(C(=O)NCC3CCCO3)CC2)CC1 (centres undefined) | i | i | 1.4 | i | i | i | . | . | . | .
SMILES | MrgX1 allo act | RGS4 inh | Kir21 inh | MrgX1 antag | RGS4 pot | MrgX1 ag | MrgX1 antag conf | HEK293 Ca flux | HEK293 Ca counter | HEK293 Ca cntr2
CCCCC(=O)Nc1ccc(C(=O)N(CC)c2ccccc2C)cc1 | i | i | 0.55 | -7* | i | i | i | i | i | i
COc1ccc(CC(C)N2CCN(Cc3ccccc3)CC2)c(OC)c1 (centres undefined) | i | i | -2.1 | -4.5* | i | i | i | i | i | i
O=C(CSc1nc2ccccc2[nH]1)c1c[nH]c2ccccc12 | i | i | -0.75 | -5.7* | i | i | i | i | i | i
O=C(CCS(=O)(=O)c1ccc(Br)cc1)N1CCN(c2ccccc2F)CC1 | i | . | . | -5.4* | . | i | i | i | i | i
CCCc1cc(=O)oc2cc(C)cc(OCC(=O)NC(Cc3ccc(Cl)cc3)C(=O)O)c12 (centres undefined) | i | i | -0.73 | i | i | i | . | . | . | .
CC12CCC(=O)N1C(C(=O)Nc1nc(-c3ccc(F)c(F)c3)cs1)CS2 (centres undefined) | i | i | -0.53 | i | i | i | . | . | . | .
CCCc1ccc(OCC(=O)O)cc1 | i | i | 0.38 | i | i | i | . | . | . | .
CC(NC(=O)CSc1nnc(-c2cccnc2)n1N)c1ccccc1 (centres undefined) | i | i | 0.94 | -4.6* | i | i | i | i | i | i
COc1ccc(Cl)cc1NS(=O)(=O)N1CCOCC1 | i | i | -1.1 | -6.2* | i | i | i | i | i | i
CCOC(=O)C1CCN(C(=O)COc2ccc(N(C)S(=O)(=O)c3ccc(OCC)cc3)cc2)CC1 | i | i | -2 | i | i | i | . | . | . | .
